In ChEMBL document CHEMBL1914381, “New spirocyclic Δ²-isoxazoline derivatives related to selective agonists of α7 neuronal nicotinic acetylcholine receptors” (Eur J Med Chem, 2011):

Assays:
[1] = molecular target: Neuronal acetylcholine receptor subunit alpha-7 (Rattus norvegicus, UniProt Q05941); assay: Displacement of [125I]-alpha-bungarotoxin from alpha7 nAChR in rat cortical membranes by gamma counting; type: cell membranes, Membrane
Outline: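 Rat cortex membranes (two rats per experiment, homogenized and centrifuged twice at 60,000g) in Tris-HCl buffer pH 7 with protease inhibitors. Pre-incubated 30 min r.t. with test compound (10 pM–10 mM), then overnight at r.t. with 1 nM [125I]α-bungarotoxin. Nonspecific binding with […]. Filtered on polyethylenimine-soaked GF/C filters; gamma counting. Ki fitted from three competition experiments by non-linear least squares; >100 mM when no inhibition up to 100 mM.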

[2] = molecular target: Neuronal acetylcholine receptor; alpha4/beta2 (Rattus norvegicus, UniProt P09483+P12390); assay: Displacement of [3H]epibatidine from alpha4beta2 nAChR in rat cortical membranes by beta counting relative to acetylcholine; type: cell membranes, Membrane
Neuronal acetylcholine receptor; alpha4/beta2, sequence (P09483 whole entry): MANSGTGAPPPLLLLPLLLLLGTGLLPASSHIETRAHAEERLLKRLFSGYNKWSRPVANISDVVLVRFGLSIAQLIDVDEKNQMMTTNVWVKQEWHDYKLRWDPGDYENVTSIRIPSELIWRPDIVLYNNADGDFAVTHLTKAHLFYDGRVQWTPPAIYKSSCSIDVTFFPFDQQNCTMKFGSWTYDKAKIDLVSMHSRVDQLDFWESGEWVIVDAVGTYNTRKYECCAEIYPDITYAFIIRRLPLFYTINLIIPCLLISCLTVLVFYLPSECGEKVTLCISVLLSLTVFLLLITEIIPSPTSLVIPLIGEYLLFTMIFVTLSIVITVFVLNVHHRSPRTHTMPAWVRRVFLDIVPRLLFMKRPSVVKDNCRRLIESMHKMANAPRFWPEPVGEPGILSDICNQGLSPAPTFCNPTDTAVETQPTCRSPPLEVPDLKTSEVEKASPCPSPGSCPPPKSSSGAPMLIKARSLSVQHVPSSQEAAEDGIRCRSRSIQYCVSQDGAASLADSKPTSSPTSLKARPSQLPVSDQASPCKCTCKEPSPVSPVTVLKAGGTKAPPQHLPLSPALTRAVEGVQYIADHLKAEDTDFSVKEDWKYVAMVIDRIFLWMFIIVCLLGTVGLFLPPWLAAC
Neuronal acetylcholine receptor; alpha4/beta2, sequence (P12390 whole entry): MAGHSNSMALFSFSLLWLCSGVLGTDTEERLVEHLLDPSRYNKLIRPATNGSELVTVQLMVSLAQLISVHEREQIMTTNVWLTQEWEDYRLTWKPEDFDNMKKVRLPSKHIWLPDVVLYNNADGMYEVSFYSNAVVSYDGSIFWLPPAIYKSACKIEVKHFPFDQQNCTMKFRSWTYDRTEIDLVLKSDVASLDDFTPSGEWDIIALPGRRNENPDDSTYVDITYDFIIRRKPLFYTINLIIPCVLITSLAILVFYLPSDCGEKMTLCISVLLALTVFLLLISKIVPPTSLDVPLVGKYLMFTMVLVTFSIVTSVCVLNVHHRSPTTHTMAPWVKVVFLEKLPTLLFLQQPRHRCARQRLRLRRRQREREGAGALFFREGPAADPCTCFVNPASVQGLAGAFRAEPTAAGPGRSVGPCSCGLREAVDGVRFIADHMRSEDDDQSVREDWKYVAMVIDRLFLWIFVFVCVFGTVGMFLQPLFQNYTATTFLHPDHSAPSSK
Outline: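 Rat cortex membranes pre-incubated with […] to block α7 sites. Then 30 min r.t. with test compound (10 pM–10 mM), then overnight at 4 °C with 0.075 nM [3H]epibatidine. Nonspecific binding with 100 nM unlabelled epibatidine. Filtered on PEI-soaked GF/C filters and washed; beta counting. Ki fitted from three competition experiments by non-linear least squares; >100 mM when no inhibition up to 100 mM.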

[3] = molecular target: Neuronal acetylcholine receptor; alpha3/beta4 (Homo sapiens, UniProt P30926+P32297); assay: Displacement of [3H]epibatidine from alpha3beta4 nAChR expressed in human HEK293 cells by beta liquid scintillation counting; type: cell-based
Neuronal acetylcholine receptor; alpha3/beta4, sequence (P30926 whole entry): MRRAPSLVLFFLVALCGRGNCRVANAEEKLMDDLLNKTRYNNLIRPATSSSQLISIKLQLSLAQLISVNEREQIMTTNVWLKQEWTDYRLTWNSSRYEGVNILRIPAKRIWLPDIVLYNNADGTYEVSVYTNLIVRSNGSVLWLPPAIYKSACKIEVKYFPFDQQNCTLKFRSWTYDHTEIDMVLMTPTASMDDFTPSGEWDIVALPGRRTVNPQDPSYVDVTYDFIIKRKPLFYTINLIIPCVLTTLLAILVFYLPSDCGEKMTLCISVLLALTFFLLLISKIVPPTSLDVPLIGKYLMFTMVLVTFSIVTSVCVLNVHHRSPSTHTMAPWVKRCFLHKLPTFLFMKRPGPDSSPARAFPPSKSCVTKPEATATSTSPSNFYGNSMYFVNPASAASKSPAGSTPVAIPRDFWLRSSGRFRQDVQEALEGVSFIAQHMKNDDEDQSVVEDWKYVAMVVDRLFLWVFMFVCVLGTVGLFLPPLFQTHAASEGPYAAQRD
Neuronal acetylcholine receptor; alpha3/beta4, sequence (P32297 whole entry): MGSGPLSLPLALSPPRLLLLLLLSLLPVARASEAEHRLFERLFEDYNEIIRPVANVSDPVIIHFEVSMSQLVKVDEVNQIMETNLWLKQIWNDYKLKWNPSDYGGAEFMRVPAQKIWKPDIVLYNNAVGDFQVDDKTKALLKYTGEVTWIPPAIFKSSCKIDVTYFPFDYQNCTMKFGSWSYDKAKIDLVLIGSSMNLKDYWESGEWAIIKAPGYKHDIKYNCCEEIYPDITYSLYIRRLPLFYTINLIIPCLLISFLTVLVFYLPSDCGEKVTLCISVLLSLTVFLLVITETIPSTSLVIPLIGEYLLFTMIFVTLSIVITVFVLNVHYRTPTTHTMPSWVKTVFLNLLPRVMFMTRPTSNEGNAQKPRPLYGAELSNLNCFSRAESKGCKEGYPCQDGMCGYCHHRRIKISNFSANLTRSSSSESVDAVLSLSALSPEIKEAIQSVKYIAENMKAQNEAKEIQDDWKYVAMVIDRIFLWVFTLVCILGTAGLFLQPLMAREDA
Outline: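 HEK 293 cells transiently transfected with α3 and β4 cDNAs by JetPEI and harvested after 48 h. Compound pre-incubated 5 min, then overnight at 4 °C with 0.25 nM [3H]epibatidine in Tris-HCl pH 7 buffer with 2 mg/ml BSA. Nonspecific binding with 100 nM cold epibatidine. Cells washed seven times with ice-cold PBS; liquid scintillation counting.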

[4] = molecular target: Neuronal acetylcholine receptor subunit alpha-7 (Homo sapiens, UniProt P36544); assay: Agonist activity at human alpha7 nAChR expressed in rat GH4C1 cells assessed as maximal electric current amplitude at 1 mM by whole-cell patch clamp electrophysiology assay relative to acetylcholine; type: functional, cell-based, GH4-C1; details: for Activity: GH4-C1
Neuronal acetylcholine receptor subunit alpha-7 (Homo sapiens, UniProt P36544), sequence (P36544 whole entry, the tested form may be a part): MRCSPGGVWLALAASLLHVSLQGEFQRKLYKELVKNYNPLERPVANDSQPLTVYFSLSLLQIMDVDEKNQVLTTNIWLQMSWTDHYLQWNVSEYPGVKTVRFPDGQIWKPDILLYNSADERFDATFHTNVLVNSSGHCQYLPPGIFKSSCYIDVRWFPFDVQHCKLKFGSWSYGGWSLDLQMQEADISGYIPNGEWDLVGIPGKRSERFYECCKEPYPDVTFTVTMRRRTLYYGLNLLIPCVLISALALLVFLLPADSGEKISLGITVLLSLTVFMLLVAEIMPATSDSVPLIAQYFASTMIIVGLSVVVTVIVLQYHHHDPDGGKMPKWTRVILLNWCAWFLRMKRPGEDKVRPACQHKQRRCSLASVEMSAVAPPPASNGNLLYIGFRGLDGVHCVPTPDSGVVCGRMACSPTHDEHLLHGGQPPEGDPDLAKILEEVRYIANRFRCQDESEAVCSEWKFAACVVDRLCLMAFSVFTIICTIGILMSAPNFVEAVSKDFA
Outline: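 GH4C1 cells stably transfected with human α7 subunit; whole-cell patch clamp, holding potential −70 mV, fast gravity-driven perfusion exchanger. Compound applied at 1 mM; current amplitude normalized to that from ACh 1 mM on the same cell. n = 8–12 cells.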

Neuronal acetylcholine receptor subunit alpha-7 (Rattus norvegicus, UniProt Q05941), sequence (Q05941 whole entry): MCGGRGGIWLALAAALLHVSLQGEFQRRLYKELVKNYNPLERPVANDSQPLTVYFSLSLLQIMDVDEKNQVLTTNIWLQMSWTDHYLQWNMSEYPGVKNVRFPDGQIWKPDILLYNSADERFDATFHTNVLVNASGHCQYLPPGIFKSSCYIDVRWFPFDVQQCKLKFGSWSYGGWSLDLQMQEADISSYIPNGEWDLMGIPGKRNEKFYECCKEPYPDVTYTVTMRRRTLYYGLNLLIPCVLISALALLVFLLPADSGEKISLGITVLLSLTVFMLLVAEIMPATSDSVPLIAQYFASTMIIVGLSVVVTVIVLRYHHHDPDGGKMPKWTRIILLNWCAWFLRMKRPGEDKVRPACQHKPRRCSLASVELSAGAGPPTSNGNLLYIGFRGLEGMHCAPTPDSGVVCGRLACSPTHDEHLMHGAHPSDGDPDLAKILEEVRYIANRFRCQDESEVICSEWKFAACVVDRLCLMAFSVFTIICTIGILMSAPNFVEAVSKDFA

Structure (SMILES) | Ki [1] [µM] | Ki [2] [µM] | Ki [3] [µM] | EC50 [4] [µM] | Activity [4] [%]
BrC1=NOC2(C1)CN1CCC2CC1 (racemic) | 0.0135 | 0.64 |  |  | 
COC1=NOC2(C1)CN1CCC2CC1 (racemic) | 0.0142 | 7.9 |  |  | 
c1ccc(C2=NOC3(C2)CN2CCC3CC2)cc1 (racemic) | 0.025 | 22 |  |  | 
C[N+]12CCC(CC1)C1(CC(Br)=NO1)C2 (racemic) | 0.109 | 32.5 |  |  | 
COC1=NOC2(C1)C[N+]1(C)CCC2CC1 (racemic) | 0.0914 | 175 |  |  | 
BrC1=NOC2(C1)CN1CCC2C1 (racemic) | 0.23 | 5 | 13 | 84.1 | 76
COC1=NOC2(C1)CN1CCC2C1 (racemic) | 0.42 | 16 | 46 |  | 
c1ccc(C2=NOC3(C2)CN2CCC3C2)cc1 (racemic) | 3.6 | 53 | 16 |  | 
C[N+]12CCC(C1)C1(CC(Br)=NO1)C2 (racemic) | 6.2 | 22 |  |  | 
COC1=NOC2(C1)C[N+]1(C)CCC2C1 (racemic) | 2.9 | 20 |  |  | 
C[N+]12CCC(C1)C1(CC(c3ccccc3)=NO1)C2 (racemic) | 5.1 | 38 |  |  | 
CN1CCCC2(CC(Br)=NO2)C1 (racemic) | 6.6 | 44 |  |  | 
COC1=NOC2(CCCN(C)C2)C1 (racemic) | 5.5 | > 100 | 91 |  | 7
CN1CCCC2(CC(c3ccccc3)=NO2)C1 (racemic) | 30 | > 100 |  |  | 
C[N+]1(C)CCCC2(CC(Br)=NO2)C1 (racemic) | 3.7 | 50 |  |  | 
COC1=NOC2(CCC[N+](C)(C)C2)C1 (racemic) | 13 | 94 |  |  | 
C[N+]1(C)CCCC2(CC(c3ccccc3)=NO2)C1 (racemic) | 0.7 | > 100 | 6.6 |  | 26
BrC1=NOC2(CCCNC2)C1 (racemic) | 4.3 | 58 |  |  | 
COC1=NOC2(CCCNC2)C1 (racemic) | 3.7 | > 100 | 75 |  | 
c1ccc(C2=NOC3(CCCNC3)C2)cc1 (racemic) | 4.5 | > 100 | 43 |  | 
